Source: ChEMBL document CHEMBL1671691 (Antimicrob Agents Chemother, 2010)

Test system: Influenza A virus
Experiment: Antiviral activity against adamantane-, oseltamivir-, zanamivir-susceptible Influenza A virus (A/Georgia/17/2006(H1N1)) infected in MDCK cells assessed as inhibition of viral replication after 3 days by microscopic analysis using crystal violet stain
Assay type: functional, organism-based
Conditions: 72 h
How it was run: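 Confluent MDCK-ATCC monolayers infected with virus diluted to give 15–45 plaques/well. Adsorption 1 h at 37°C without drug, then washed. Overlaid with 0.8% agarose in MEM containing drug plus TPCK-trypsin: 3 μg/ml for seasonal viruses, 2 μg/ml for 2009 A(H1N1). Incubated 3 days at 37°C, 5% CO2. Ethanol-fixed, crystal violet-stained, plaques counted. EC50 by curve fit; duplicates on three occasions, mean ± SD.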

## NC(=O)c1ncn([C@@H]2O[C@H](CO)[C@@H](O)[C@H]2O)n1 [RIBAVIRIN]
  EC50: 4.92 µM
